One assay deals with HT-29. Nature of the assay: Growth inhibition of human HT-29 cells after 72 hrs by CellTiter-Glo reagent based assay. As to conditions: HT-29, 72 h; call rule not given here. It counts as functional. The procedure, abridged: (§1)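 Cancer cell lines (PC3 prostate, HT29 colorectal carcinoma, MDA-MB-231 breast) were screened by quantitative high-throughput screening in whole cells, and CC50 values were derived.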

Another assay deals with PC-3. Nature of the assay: Growth inhibition of human PC3 cells after 72 hrs by CellTiter-Glo reagent based assay. It is filed as functional. The settings on record: PC-3, 72 h. The procedure, abridged:
as §1

The subject of another assay is MDA-MB-231. Nature of the assay: Growth inhibition of human MDA-MB-231 cells after 72 hrs by CellTiter-Glo reagent based assay. It counts as functional. As to conditions: MDA-MB-231, 72 h. The procedure, abridged: as §1
A short description of assay [1]: Growth inhibition of mouse CPC300 cells after 72 hrs by CellTiter-Glo reagent based assay. It counts as functional, cell-based.
Assay [2] can be described thus: Growth inhibition of human NALM16 cells after 72 hrs by CellTiter-Glo reagent based assay. It counts as functional, cell-based.
Another assay has as its system Raji. Kind of assay: Growth inhibition of human Raji cells after 72 hrs by CellTiter-Glo reagent based assay. It counts as functional, cell-based.
In the next assay the test system is Jurkat E6.1. Nature of the assay: Growth inhibition of human Jurkat E6-1 cells after 72 hrs by CellTiter-Glo reagent based assay. It counts as functional, cell-based.
In the next assay the test system is REH. Kind of assay: Growth inhibition of human REH cells after 72 hrs by CellTiter-Glo reagent based assay. It is filed as functional, cell-based.
The test system of a further assay is 697. Kind of assay: Growth inhibition of human 697 cells after 72 hrs by CellTiter-Glo reagent based assay. It is filed as functional, cell-based.
The subject of another assay is BJ. Nature of the assay: Growth inhibition of human BJ cells after 72 hrs by CellTiter-Glo reagent based assay. It is filed as cell-based. An outline of the steps: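 Normal human foreskin fibroblast (BJ) counter-screen for cytotoxicity, with drug tested at 10 μM.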
Setting [3] is: Homo sapiens, NALM16, 72 h, read-out: EC50.
[4] abbreviates: Mus musculus, CPC300, 72 h, read-out: EC50.
[5] abbreviates: Homo sapiens, Raji, 72 h, read-out: EC50.
Where [6] appears, read: Homo sapiens, REH, 72 h, read-out: EC50.
Setting [7] is: Homo sapiens, 697, 72 h, read-out: EC50.

Regarding `CC1=C(CC(=O)N(C)CCN(C)C)c2cc(F)ccc2/C1=C\c1nc2ccccc2s1`, the figures for the CC50 in the assay with HT-29, in the assay with PC-3 and with MDA-MB-231 were 2.02 µM, 5.88 µM and 3.8 µM, respectively. Also, the EC50 entry was “Not Active” in assay [1] (cpc300); 0.3 µM in assay [2] (setting [3]); “Not Active” in the assay with Raji (raji); “Not Active” with Jurkat E6.1 (jurkat e6.1); “Not Active” in the assay on REH (reh); “Not Active” with 697 (697). The same molecule registered a 50% effective concentration (EC50) in the assay on BJ greater than 7.57 µM.

Turning to `CC1=C(CC(=O)N2CCN(CCCN(C)C)CC2)c2cc(F)ccc2/C1=C\c1nc2ccccc2s1`, the half-maximal cytotoxic concentration (CC50) with HT-29 is 1.62 µM; in the assay on PC-3, 4.21 µM; with MDA-MB-231, 2.9 µM. Moreover, the EC50 result in assay [1] (cpc300) was “Not Active”; in assay [2] (setting [3]) it was 0.097 µM; in the assay with Raji (raji) it was “Not Active”; with Jurkat E6.1 (jurkat e6.1) it was “Not Active”; in the assay with REH (reh), “Not Active”; in the assay with 697 (697), “Not Active”. The same molecule showed a half-maximal effective concentration (EC50) with BJ greater than 7.57 µM.

Turning to `CC1=C(CC(=O)NCc2ccccc2)c2cc(F)ccc2/C1=C\c1ccc([S+](C)[O-])cc1` (stereo not drawn), the figures for the CC50 in the assay with HT-29, with PC-3 and with MDA-MB-231 were 0.5 µM, 2.64 µM and 0.78 µM, respectively. Further, the EC50 in [1] (setting [4]) worked out at 120 µM; in assay [2] (setting [3]) it was 1.3 µM; with Raji (setting [5]) it was 2.6 µM; with Jurkat E6.1 (Homo sapiens, Jurkat E6.1, 72 h, read-out: EC50) it was 1.3 µM; in the assay on REH (setting [6]), 3.3 µM; with 697 (setting [7]), 4.1 µM. The molecule also yielded an EC50 in the assay with BJ greater than 7.57 µM.

With `CC1=C(CC(=O)NCCCN(C)C)c2cc(F)ccc2/C1=C\c1nc2ccccc2s1`, the values for the CC50 in the assay with HT-29, with PC-3 and in the assay on MDA-MB-231 were 1.05 µM, 3.25 µM and 1.93 µM, respectively. The concentration for a half-maximal effect (EC50) in assay [1] (setting [4]) was 65 µM; in [2] (setting [3]) it was 0.35 µM; in the assay on Raji (raji), “Not Active”; in the assay with Jurkat E6.1 (jurkat e6.1) it was “Not Active”; in the assay on REH (reh), “Not Active”; in the assay with 697 (697) it was “Not Active”. In addition, the EC50 in the assay with BJ was greater than 7.57 µM.

As to `CC1=C(CC(=O)NCCN2CCCC2)c2cc(F)ccc2/C1=C\c1nc2ccccc2s1`, the half-maximal cytotoxic concentration (CC50) is 1.21 µM with HT-29, 4.94 µM with PC-3 and 3.56 µM with MDA-MB-231. Besides, the EC50 result is “Not Active” in assay [1] (cpc300); “Not Active” in assay [2] (nalm16); 47 µM with Raji (setting [5]); “Not Active” with Jurkat E6.1 (jurkat e6.1); 18 µM with REH (setting [6]); “Not Active” in the assay on 697 (697). The same molecule registered an EC50 in the assay with BJ greater than 7.57 µM.

On to `CC1=C(CC(=O)N2CCN(c3ccncc3)CC2)c2cc(F)ccc2/C1=C\c1nc2ccccc2s1`, for which the half-maximal cytotoxic concentration (CC50) in the assay on HT-29 came to 5.25 µM; in the assay on PC-3, 12.3 µM; with MDA-MB-231, 7.71 µM. Besides, the EC50 in [1] (setting [4]) is 72 µM; in [2] (nalm16) it was “Not Active”; in the assay with Raji (raji), “Not Active”; in the assay with Jurkat E6.1 (jurkat e6.1) it was “Not Active”; in the assay with REH (reh), “Not Active”; in the assay with 697 (697), “Not Active”. This molecule also showed an EC50 with BJ greater than 7.57 µM.

As for `CSc1ccc(/C=C2/C(C)=C(CC(=O)N(C)CCN(C)C)c3cc(F)ccc32)cc1`, the values for the CC50 in the assay on HT-29, in the assay on PC-3 and in the assay on MDA-MB-231 were 1.83 µM, 5.63 µM and 3.98 µM, respectively. Moreover, the EC50 entry in assay [1] (cpc300) is “Not Active”; in assay [2] (setting [3]), 0.071 µM; in the assay with Raji (setting [5]), 0.83 µM; in the assay with Jurkat E6.1 (jurkat e6.1) it was “Not Active”; with REH (reh), “Not Active”; in the assay with 697 (697) it was “Not Active”. The molecule also displayed an EC50 in the assay with BJ greater than 7.57 µM.

As to `COc1cc(/C=C2/C(C)=C(CC(=O)N(C)CCN(C)C(=O)[C@@H](N)C(C)C)c3cc(F)ccc32)cc(OC)c1OC`, the CC50 in the assay on HT-29 stood at 10.7 µM; with PC-3 it was 17.7 µM; in the assay with MDA-MB-231, 18.8 µM. For the same molecule, the EC50 result in [1] (cpc300) was “Not Active”; in assay [2] (nalm16) it was “Not Active”; in the assay on Raji (raji) it was “Not Active”; in the assay with Jurkat E6.1 (jurkat e6.1), “Not Active”; in the assay with 697 (setting [7]), 0.96 µM; with BJ, greater than 7.57 µM.

On to `CSc1ccc(/C=C2/C(C)=C(CC(=O)N3CCN(c4ccncc4)CC3)c3cc(F)ccc32)cc1`, for which the CC50 with HT-29 came to 1.13 µM; with PC-3, 2.76 µM; in the assay with MDA-MB-231 it was 3.08 µM. Further, the EC50 in assay [1] (setting [4]) is 50 µM; in assay [2] (nalm16), “Not Active”; in the assay with Raji (raji) it was “Not Active”; in the assay on Jurkat E6.1 (jurkat e6.1), “Not Active”; in the assay with REH (reh) it was “Not Active”; in the assay with 697 (697) it was “Not Active”. In the assay with BJ, the EC50 was greater than 7.57 µM.

For the molecule `COc1cc(/C=C2/C(C)=C(CC(=O)N3CCN(c4ccncc4)CC3)c3cc(F)ccc32)cc(OC)c1OC`, the 50% cytotoxic concentration (CC50) turned out to be 2.79 µM with HT-29, 5.45 µM in the assay on PC-3 and 6.5 µM with MDA-MB-231. Moreover, the concentration giving a half-maximal response (EC50) entry in assay [1] (cpc300) was “Not Active”; in [2] (nalm16), “Not Active”; in the assay with Raji (raji), “Not Active”; in the assay on Jurkat E6.1 (jurkat e6.1) it was “Not Active”; with REH (setting [6]), 27 µM; with 697 (697), “Not Active”. Besides, in the assay on BJ, the half-maximal effective concentration (EC50) was greater than 7.57 µM.

Regarding `CSc1ccc(/C=C2/C(C)=C(CC(=O)N3CCCN(C)CC3)c3cc(F)ccc32)cc1`, the 50% cytotoxic concentration (CC50) in the assay on HT-29 turned out to be 2.94 µM; in the assay on PC-3, 7.35 µM; in the assay on MDA-MB-231, 7.21 µM. In addition, the half-maximal effective concentration (EC50) entry in assay [1] (cpc300) is “Not Active”; in [2] (setting [3]) it was 0.49 µM; in the assay on Jurkat E6.1 (jurkat e6.1), “Not Active”; in the assay on REH (reh), “Not Active”; with 697 (697), “Not Active”; in the assay with BJ it was greater than 7.57 µM.

Take `CSc1ccc(/C=C2/C(C)=C(CC(=O)NCCN(C)C)c3cc(F)ccc32)cc1`: the values for the CC50 in the assay with HT-29, with PC-3 and in the assay with MDA-MB-231 were 0.65 µM, 3.12 µM and 2.67 µM, respectively. In addition, the EC50 result (in [1] (cpc300); in [2] (nalm16); in the assay with Raji (raji); with Jurkat E6.1 (jurkat e6.1); in the assay on REH (reh); with 697 (697)) was “Not Active” each time. In the assay on BJ, this molecule returned an EC50 greater than 7.57 µM.

On to `CSc1ccc(/C=C2/C(C)=C(CC(=O)N3CCN(CCN(C)C)CC3)c3cc(F)ccc32)cc1`, for which the CC50 was 2.17 µM with HT-29, 6.23 µM in the assay with PC-3 and 4.05 µM in the assay on MDA-MB-231. Moreover, the 50% effective concentration (EC50) was 27 µM in assay [1] (setting [4]); 1.9 µM in [2] (setting [3]); “Not Active” with Raji (raji); “Not Active” in the assay with Jurkat E6.1 (jurkat e6.1); “Not Active” in the assay on REH (reh); “Not Active” in the assay on 697 (697). The EC50 with BJ was greater than 7.57 µM.

Values taken from ChEMBL document CHEMBL4043244, “Diverse amide analogs of sulindac for cancer treatment and prevention” (Bioorg Med Chem Lett, 2017).
